Results published in article PMC7442691 (Nature chemical biology, 2020).

Tests used:
[1] = target: Pin1 (Homo sapiens, UniProt Q13526); experiment: Cellular target engagement, live cell competition with BJP-DTB; format: cell-based; settings: PATU-8988T cells, 5 h treatment
How it was run: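 PATU-8988T, PC3 or MDA-MB-468 cells (2.5 million per 10 cm plate) were dosed next day with test compound, either as a concentration series for 5 h or at 5 μM over time. Cells were PBS-washed, scraped and lysed (HEPES pH 7.4, NP-40, TCEP, protease inhibitors). Lysate (500 μg protein) took desthiobiotin-tagged probe at 4°C, then streptavidin agarose for 1 h at 4°C. Washed beads were boiled in LDS for immunoblotting.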

[2] = test system: PATU-8988T C1 (Pin1 WT) and C2 (Pin1 KO); experiment: Cell viability, dose series in 2D monolayer, C1 vs C2; format: cell-based, human; settings: juglone 4 days, KPT-6566 3 days
[3] = test system: FKBP12^F36V-Pin1; experiment: dTAG degradation of FKBP12F36V-Pin1 by immunoblot; format: cell-based, human; settings: for rescue of dTAG-13 degradation by pretreatment: 2 h pretreatment, then 5 h dTAG-13 500 nM
[4] = test system: PATU-8988T cells (parental, C1, C2 and transduced C2); experiment: Cell viability, growth over time in 2D-adherent monolayer; format: cell-based, human
How it was run: (§1)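 Cells seeded at 100 per well in 96-well plates, one plate per time point, and dosed the day after plating with DMSO, test compound or dTAG-13 at 37°C, 5% CO2. Medium and compound were renewed every 48 h, with Dox 100 ng/mL added for inducible C2 cells. CellTiter-Glo luminescence was normalised to a Day 0 plate read before dosing. At least n = 3 biological replicates.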

[5] = test system: phospho-CDK1 Tyr15, c-Myc, β-Catenin, NFkB p65; experiment: Inhibitor effects on Pin1 downstream signaling; format: cell-based, human; settings: C2 + FKBP12F36V-Pin1 cells, 5 h
How it was run: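 Cells seeded at 100,000 per 6-well well, treated next day with DMSO, test compound, dTAG-13 or Dox, then lysed in RIPA with protease/phosphatase inhibitors for western blotting. For fractionation, 2 million cells per 10 cm plate were treated 5.5 h, trypsinised and split by nuclear/cytoplasmic extraction kit. For Wnt3a arms, cells had 4 h compound, then Wnt3a (50 ng/mL) for 4 more hours.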

[6] = test system: PATU-8988T FKBP12^F36V-KRAS^G12V; KRAS^−/− clone; experiment: Viability with FKBP12F36V-KRASG12V degradation, 4 days; format: cell-based, human; settings: 4-day treatment; dTAG-13 100 nM, BJP-06-005-3 5 μM
How it was run: as §1

[7] = C2 + FKBP12F36V-Pin1 cells, 5 h

Pin1, sequence (Q13526 whole entry): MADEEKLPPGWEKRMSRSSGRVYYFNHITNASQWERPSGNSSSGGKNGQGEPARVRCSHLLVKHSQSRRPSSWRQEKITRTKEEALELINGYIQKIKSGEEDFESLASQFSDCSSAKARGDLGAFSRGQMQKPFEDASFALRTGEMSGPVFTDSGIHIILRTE

CC(C)(C)c1ccc(S(=O)(=O)N=C2C=C(SCC(=O)O)C(=O)c3ccccc32)cc1 [KPT-6566]
competition with BJP-DTB for cellular Pin1 [1]: unable to validate that KPT-6566 engages cellular Pin1 | anti-proliferative effects, C1 versus C2 [2]: identical anti-proliferative effects in C1 and C2

NS(=O)(=O)OC[C@@H]1C[C@@H](n2ccc3c(N[C@H]4CCc5ccccc54)ncnc32)C[C@@H]1O [MLN4924]
rescue of dTAG-13 degradation by pretreatment [3]: degradation was rescued upon pretreatment

CC(C)C[C@H](NC(=O)[C@H](CCc1ccccc1)NC(=O)CN1CCOCC1)C(=O)N[C@@H](Cc1ccccc1)C(=O)N[C@@H](CC(C)C)C(=O)[C@@]1(C)CO1 [carfilzomib]
rescue of dTAG-13 degradation by pretreatment [3]: degradation was rescued upon pretreatment

CC[C@H](C(=O)N1CCCC[C@H]1C(=O)O[C@H](CCc1ccc(OC)c(OC)c1)c1ccccc1OCC(=O)NCCCCCCOc1cccc2c1C(=O)N(C1CCC(=O)NC1=O)C2=O)c1cc(OC)c(OC)c(OC)c1 (stereo partly drawn) [dTAG-13]
cell proliferation ([4]; C2 + FKBP12F36V-Pin1, 2.5 μM): not at 2.5 μM | cell proliferation ([4]; C2 + FKBP12F36V-Pin1, 100 or 500 nM): diminished cell proliferation after 6–8 days | time to degradation ([3]; 500 nM dTAG-13): 2 to 4 h | concentration at which hook effect apparent [3, 7]: 1 µM | concentration of maximal degradation [3, 7]: 100 to 500 nM | phospho-CDK1 Tyr15 [5]: also increased phospho-CDK1 Tyr15 | cell viability [6]: modest viability effects

O=C1C=CC(=O)c2c(O)cccc21 [juglone]
anti-proliferative effects, C1 versus C2 [2]: identical anti-proliferative effects in C1 and C2
